Columns and labels:
Format in all cases: functional
Mus musculus [1] = test: Antitrypanosomal activity was evaluated against Trypanosoma rhodesiense infections in mice, at dose 212 mg/kg, administered subcutaneously;Cures; conditions: route subcutaneous
Outline: (§1)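 IUR/HA Swiss mice (six weeks old, 30-32 g) infected i.p. with Wellcome CT strain T. rhodesiense. A single subcutaneous dose in peanut oil was given about 2 h after inoculation, with five mice per dose level. Positive control was stilbamidine or 2-hydroxystilbamidine isethionate at 40 mg/kg. Deaths before day 4 were scored toxic, and 30-day survivors cured.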

Mus musculus [2] = test: Antitrypanosomal activity was evaluated against Trypanosoma rhodesiense infections in mice, at dose 106 mg/kg, administered subcutaneously;cures; conditions: route subcutaneous; outline: as §1
Mus musculus [3] = test: Antitrypanosomal activity was evaluated against Trypanosoma rhodesiense infections in mice, at dose 26 mg/kg, administered subcutaneously;cures; conditions: route subcutaneous; outline: as §1
[4] = system: Trypanosoma brucei rhodesiense; test: Antitrypanosomal activity against Trypanosoma rhodesiense infections in mice, 424 mg/kg administered subcutaneously; conditions: route subcutaneous; outline: as §1
Mus musculus [5] = test: Antitrypanosomal activity was evaluated against Trypanosoma rhodesiense infections in mice, at dose 212 mg/kg, administered subcutaneously;Toxic; conditions: route subcutaneous; outline: as §1
[6] = system: Trypanosoma brucei rhodesiense; test: Antitrypanosomal activity against Trypanosoma rhodesiense infections in mice, 106 mg/kg administered subcutaneously; conditions: route subcutaneous
Outline: (§2)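 Six-week-old IUR/HA Swiss mice (30-32 g), 5 per dose, infected ip with 0.5 mL of a 1:50 000 dilution of heparinized heart blood from donor mice infected 3 days before (Wellcome CT strain). Single sc dose in peanut oil about 2 h post-inoculation. Deaths before day 4 counted toxic. ΔMST versus untreated controls; survivors at 30 days counted cured.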

[7] = system: Trypanosoma brucei rhodesiense; test: (§3) Antitrypanosomal activity was evaluated against Trypanosoma rhodesiense infections in mice, at dose 212 mg/kg, administered subcutaneously; conditions: route subcutaneous; outline: as §2
[8] = system: Trypanosoma brucei rhodesiense; test: Anti-trypanosomal activity against Trypanosoma rhodesiense infections in mice, 26 mg/kg administered subcutaneously; conditions: route subcutaneous; outline: as §2
[9] = system: Trypanosoma brucei rhodesiense; test: (§4) Antitrypanosomal activity was evaluated against Trypanosoma rhodesiense infections in mice, at dose 53 mg/kg, administered subcutaneously; conditions: route subcutaneous; outline: as §2
Mus musculus [10] = test: Antitrypanosomal activity was evaluated against Trypanosoma rhodesiense infections in mice, at dose 13 mg/kg, administered subcutaneously;Cures; conditions: route subcutaneous; outline: as §1
Mus musculus [11] = test: (§5) Antitrypanosomal activity was evaluated against Trypanosoma rhodesiense infections in mice, at dose 26 mg/kg, administered subcutaneously;Cures; conditions: route subcutaneous; outline: as §1
Mus musculus [12] = test: Antitrypanosomal activity was evaluated against Trypanosoma rhodesiense infections in mice, at dose 106 mg/kg, administered subcutaneously;Cures; conditions: route subcutaneous; outline: as §1
Mus musculus [13] = test: Antitrypanosomal activity was evaluated against Trypanosoma rhodesiense infections in mice, at dose 6.6 mg/kg, administered subcutaneously;Cures; conditions: route subcutaneous; outline: as §1
Mus musculus [14] = test: Antitrypanosomal activity was evaluated against Trypanosoma rhodesiense infections in mice, at dose 1.6 mg/kg, administered subcutaneously;Cures; conditions: route subcutaneous; outline: as §1
Mus musculus [15] = test: Antitrypanosomal activity was evaluated against Trypanosoma rhodesiense infections in mice, at dose 53 mg/kg, administered subcutaneously; Cures; conditions: route subcutaneous; outline: as §1
Mus musculus [16] = test: Antitrypanosomal activity was evaluated against Trypanosoma rhodesiense infections in mice, at dose 106 mg/kg, administered subcutaneously; Cures; conditions: route subcutaneous; outline: as §1
Mus musculus [17] = test: Antitrypanosomal activity was evaluated against Trypanosoma rhodesiense infections in mice, at dose 424 mg/kg, administered subcutaneously;Cures; conditions: route subcutaneous; outline: as §1
Mus musculus [18] = test: Antitrypanosomal activity was evaluated against Trypanosoma rhodesiense infections in mice, at dose 424 mg/kg, administered subcutaneously;Toxic; conditions: route subcutaneous; outline: as §1
[19] = system: Trypanosoma brucei rhodesiense; test: Antitrypanosomal activity against Trypanosoma rhodesiense infections in mice, 3.3 mg/kg administered subcutaneously; conditions: route subcutaneous; outline: as §2
[20] = system: Trypanosoma brucei rhodesiense; test: Antitrypanosomal activity against Trypanosoma rhodesiense infections in mice, 6.6 mg/kg administered subcutaneously; conditions: route subcutaneous; outline: as §2
Mus musculus [21] = test: Antitrypanosomal activity was evaluated against Trypanosoma rhodesiense infections in mice, at dose 13 mg/kg, administered subcutaneously; Cures; conditions: route subcutaneous; outline: as §1
Mus musculus [22] = test: Antitrypanosomal activity was evaluated against Trypanosoma rhodesiense infections in mice, at dose 26 mg/kg, administered subcutaneously; Cures; conditions: route subcutaneous; outline: as §1
Mus musculus [23] = test: as §4; conditions: route subcutaneous; outline: as §1
Mus musculus [24] = test: (§6) Antitrypanosomal activity was evaluated against Trypanosoma rhodesiense infections in mice, at dose 6.6 mg/kg, administered subcutaneously; conditions: route subcutaneous; outline: as §1
[25] = system: Trypanosoma brucei rhodesiense; test: Antitrypanosomal activity was evaluated against Trypanosoma rhodesiense infections in mice, at dose 106 mg/kg, administered subcutaneously; conditions: route subcutaneous; outline: as §1
[26] = system: Trypanosoma brucei rhodesiense; test: Antitrypanosomal activity was evaluated against Trypanosoma rhodesiense infections in mice, at dose 1.6 mg/kg, administered subcutaneously; conditions: route subcutaneous; outline: as §2
Mus musculus [27] = test: Antitrypanosomal activity was evaluated against Trypanosoma rhodesiense infections in mice, at dose 3.3 mg/kg, administered subcutaneously;Toxic; conditions: route subcutaneous; outline: as §1
[28] = system: Trypanosoma brucei rhodesiense; test: Antitrypanosomal activity was evaluated against Trypanosoma rhodesiense infections in mice, at dose 26 mg/kg, administered subcutaneously; conditions: route subcutaneous; outline: as §1
Mus musculus [29] = test: Antitrypanosomal activity was evaluated against Trypanosoma rhodesiense infections in mice, at dose 13 mg/kg, administered subcutaneously; conditions: route subcutaneous; outline: as §1
Mus musculus [30] = test: Antitrypanosomal activity was evaluated against Trypanosoma rhodesiense infections in mice, at dose 13mg/kg, administered subcutaneously; outline: as §2
Mus musculus [31] = test: Antitrypanosomal activity was evaluated against Trypanosoma rhodesiense infections in mice, at dose 3.3 mg/kg, administered subcutaneously; conditions: route subcutaneous; outline: as §2
Mus musculus [32] = test: as §6; conditions: route subcutaneous; outline: as §2; remark: listed apart in the source
Mus musculus [33] = test: Antitrypanosomal activity was evaluated against Trypanosoma rhodesiense infections in mice, at dose 1.6 mg/kg, administered subcutaneously; Cures; conditions: route subcutaneous; outline: as §1
Mus musculus [34] = test: Antitrypanosomal activity was evaluated against Trypanosoma rhodesiense infections in mice, at dose 3.3 mg/kg, administered subcutaneously; Cures; conditions: route subcutaneous; outline: as §1
Mus musculus [35] = test: Antitrypanosomal activity was evaluated against Trypanosoma rhodesiense infections in mice, at dose 6.6 mg/kg administered subcutaneously; Cures; conditions: route subcutaneous; outline: as §1
Mus musculus [36] = test: as §3; conditions: route subcutaneous; outline: as §1
Mus musculus [37] = test: Antitrypanosomal activity was evaluated against Trypanosoma rhodesiense infections in mice, at dose 1.6mg/kg, administered subcutaneously;Cures; outline: as §1
Mus musculus [38] = test: Antitrypanosomal activity was evaluated against Trypanosoma rhodesiense infections in mice, at dose 3.3 mg/kg, administered subcutaneously;Cures; conditions: route subcutaneous; outline: as §1
Mus musculus [39] = test: Antitrypanosomal activity was evaluated against Trypanosoma rhodesiense infections in mice, at dose 53 mg/kg, administered subcutaneously;Cures; conditions: route subcutaneous; outline: as §1
Mus musculus [40] = test: Antitrypanosomal activity was evaluated against Trypanosoma rhodesiense infections in mice, at dose 53 mg/kg, administered subcutaneously;Toxic; conditions: route subcutaneous; outline: as §1
[41] = system: Trypanosoma brucei rhodesiense; test: Antitrypanosomal activity was evaluated against Trypanosoma rhodesiense infections in mice, at dose 106 mg/kg, administered subcutaneously;Toxic; conditions: route subcutaneous; outline: as §1
Mus musculus [42] = test: as §5; conditions: route subcutaneous; outline: as §2; remark: listed apart in the source

Question: What does the source list for Cl.Cl.N=C(N)NC(=N)Nc1ccc(CCc2ccc(NC(=N)N=C(N)N)cc2)cc1?
Answer: Cures (Mus musculus [1]): 2; Cures (Mus musculus [2]): 3; Cures (Mus musculus [3]): 1; Toxic [4]: 5; Toxic (Mus musculus [5]): 2; Delta MST [6]: 8 days; Delta MST [7]: 12 days; Delta MST [8]: 3 days; Delta MST [9]: 1.4 days

Question: Which results are given for CC1(C)N=C(N)N=C(N)N1c1ccc(/C=C/c2ccc(N3C(N)=NC(N)=NC3(C)C)cc2)cc1.Cl.Cl?
Answer: Cures (Mus musculus [10]): 5; Cures (Mus musculus [1]): 4; Cures (Mus musculus [11]): 3; Cures (Mus musculus [12]): 3; Cures (Mus musculus [13]): 3; Cures (Mus musculus [14]): 1; Cures (Mus musculus [15]): 5

Question: Cl.Cl.NC1=NC(c2ccccc2)N(c2ccc(CCc3ccc(N4C(N)=NC(N)=NC4c4ccccc4)cc3)cc2)C(N)=N1 (stereo unspecified) was tested. Which Cures (Mus musculus [1]) did it give?
Answer: 4

Question: And the Cures (Mus musculus [11])?
Answer: 1

Question: What about the Cures (Mus musculus [16]) of the same molecule?
Answer: 5

Question: And the Cures (Mus musculus [17])?
Answer: 3

Question: What about the Cures (Mus musculus [15]) of the same molecule?
Answer: 5

Question: What about the Toxic (Mus musculus [18]) of the same molecule?
Answer: 2

Question: And the “Delta MST” value [7]?
Answer: 2.2 days

Question: And the “Delta MST” value [8]?
Answer: 4.1 days

Question: And the “Delta MST” value [19]?
Answer: 0.4 days

Question: And the “Delta MST” value [20]?
Answer: 0 days

Question: For CC1(C)N=C(N)N=C(N)N1c1ccc(OCOc2ccc(N3C(N)=NC(N)=NC3(C)C)cc2)cc1.Cl.Cl, which Cures (Mus musculus [21]) is on record?
Answer: 3

Question: And the Cures (Mus musculus [22])?
Answer: 3

Question: What about the Cures (Mus musculus [15]) of the same molecule?
Answer: 1

Question: What about the Toxic [4] of the same molecule?
Answer: 5

Question: What about the Toxic (Mus musculus [23]) of the same molecule?
Answer: 2

Question: What about the Cures (Mus musculus [24]) of the same molecule?
Answer: 1

Question: And the Toxic [25]?
Answer: 5

Question: What about the “Delta MST” value [26] of the same molecule?
Answer: 1 days

Question: And the “Delta MST” value [8]?
Answer: 1.8 days

Question: And the “Delta MST” value [19]?
Answer: 1.2 days

Question: What about the “Delta MST” value [20] of the same molecule?
Answer: 2.3 days

Question: What about the “Delta MST” value [9] of the same molecule?
Answer: 9 days

Question: How did the Toxic (Mus musculus [27]) turn out when CC1(C)N=C(N)N=C(N)N1c1ccc(OCCCOc2ccc(N3C(N)=NC(N)=NC3(C)C)cc2)cc1.Cl.Cl was run?
Answer: 1

Question: And the Toxic [4]?
Answer: 5

Question: And the Toxic (Mus musculus [24])?
Answer: 5

Question: And the Toxic [28]?
Answer: 5

Question: What about the Toxic [25] of the same molecule?
Answer: 5

Question: And the Toxic (Mus musculus [29])?
Answer: 5

Question: And the “Delta MST” value [26]?
Answer: 0 days

Question: And the “Delta MST” value [19]?
Answer: 0 days

Question: Which results are given for CC1(C)N=C(N)N=C(N)N1c1ccc(C(c2ccc(N3C(N)=NC(N)=NC3(C)C)cc2)c2ccc(N3C(N)=NC(N)=NC3(C)C)cc2)cc1.Cl.Cl?
Answer: Toxic [4]: 5; Toxic [28]: 5; Toxic [25]: 5; Delta MST [26]: 0.1 days; Delta MST (Mus musculus [30]): 0.1 days; Delta MST (Mus musculus [31]): -0.1 days; Delta MST (Mus musculus [32]): -0.1 days

Question: What does the source list for CC1(C)N=C(N)N=C(N)N1c1ccc(-c2ccc(N3C(N)=NC(N)=NC3(C)C)cc2)cc1.Cl.Cl?
Answer: Cures (Mus musculus [33]): 1; Cures (Mus musculus [34]): 1; Cures (Mus musculus [35]): 4; Toxic (Mus musculus [23]): 5; Toxic [28]: 5; Toxic [25]: 5; Toxic (Mus musculus [29]): 5; Toxic (Mus musculus [36]): 5; Delta MST [26]: 3.7 days; Delta MST [19]: 9.2 days; Delta MST [20]: 7.8 days

Question: How did the Cures (Mus musculus [10]) turn out when CC1(C)N=C(N)N=C(N)N1c1ccc2c(c1)Cc1cc(N3C(N)=NC(N)=NC3(C)C)ccc1-2.Cl.Cl was run?
Answer: 3

Question: And the Cures (Mus musculus [37])?
Answer: 1

Question: And the Cures (Mus musculus [12])?
Answer: 1

Question: And the Cures (Mus musculus [13])?
Answer: 2

Question: What about the Cures (Mus musculus [38]) of the same molecule?
Answer: 1

Question: And the Cures (Mus musculus [39])?
Answer: 4

Question: What about the Toxic [4] of the same molecule?
Answer: 5

Question: And the Toxic (Mus musculus [40])?
Answer: 1

Question: And the Toxic [41]?
Answer: 3

Question: What about the Toxic (Mus musculus [5]) of the same molecule?
Answer: 4

Question: What about the “Delta MST” value [26] of the same molecule?
Answer: 3 days

Question: And the “Delta MST” value [6]?
Answer: 2 days

Question: And the “Delta MST” value [7]?
Answer: 26 days

Question: What about the “Delta MST” value [8] of the same molecule?
Answer: 4.5 days

Question: And the “Delta MST” value (Mus musculus [42])?
Answer: 3 days

Question: And the “Delta MST” value [19]?
Answer: 4 days

Question: And the “Delta MST” value [20]?
Answer: 4.3 days
